Results on four compounds are retold here after ChEMBL document CHEMBL1153536, “5-lipoxygenase-activating protein inhibitors: development of 3-[3-tert-butylsulfanyl-1-[4-(6-methoxy-pyridin-3-yl)-benzyl]-5-(pyridin-2-ylmethoxy)-1H-indol-2-yl]-2,2-dimethyl-propionic acid (AM103)” (J Med Chem, 2009).

Activity calls are given as the source filed them. The calls are words filed in the database; no cut-off is given here. Some results are limits rather than exact numbers.

One data set has as its target P2Y purinoceptor 12 (Homo sapiens, UniProt Q9H244). As to the kind of experiment: Agonist activity at human P2Y12 receptor. The class given is functional.
The target of data set [1] is T1, Arachidonate 5-lipoxygenase-activating protein (Homo sapiens, UniProt P20292).
T1 sequence (P20292 whole entry): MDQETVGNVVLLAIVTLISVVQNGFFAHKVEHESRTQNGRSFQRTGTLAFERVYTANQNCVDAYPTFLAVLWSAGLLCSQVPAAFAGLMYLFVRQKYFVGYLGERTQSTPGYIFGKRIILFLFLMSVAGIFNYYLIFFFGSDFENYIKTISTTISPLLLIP
In words: Displacement of [3H]3-[5-(pyrid-2-ylmethoxy)-3-tert-butylthio-1-benzyl-indol-2-yl]-2,2-dimethylpropionic acid from FLAP in human polymorphonuclear cell membrane.

Data set [2] in a line: Inhibition of calcium ionophore A-23187-stimulated LTB4 production in human leukocytes by ELISA. To be noted: Leukocyte. In kind it is functional, cell-based. A digest of the protocol:
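Dextran-sedimented, hypotonically lysed human leukocytes at 1.25 × 10^5 cells/mL, preincubated 5 min at 37 °C with compound in DMSO. Stimulated 5 min at 37 °C with A23187 (5 μL of 0.5 mM into 250 μL). Supernatant LTB4 measured by ELISA at 1:4 dilution; IC50 by nonlinear regression of % inhibition vs log concentration.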

Another data set deals with Blood. In words: Inhibition of calcium ionophore A-23187-stimulated LTB4 production in human whole blood by ELISA. The class given is functional, tissue-based. A digest of the protocol:
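Heparinized human whole blood preincubated 15 min at 37 °C with compound in DMSO. Stimulated 30 min at 37 °C with A23187 (2 μL of 1.5 mM into 150 μL). Plasma LTB4 measured by ELISA at 1:100 dilution; IC50 by nonlinear regression. A single value is one assay averaging two donors.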
(ELISA stands for enzyme-linked immunosorbent assay.)

Data set [3] concerns the target T2, Cytochrome P450 3A4 (Homo sapiens, UniProt P08684). As to the kind of experiment: Inhibition of CYP3A4. In kind it is ADME.
The next data set has as its target Cytochrome P450 2C9 (Homo sapiens, UniProt P11712). As to the kind of experiment: Inhibition of CYP2C9. In kind it is ADME.
The target of a further data set is Cytochrome P450 2D6 (Homo sapiens, UniProt P10635). As to the kind of experiment: Inhibition of CYP2D6. In kind it is ADME.
The test system of data set [4] is Rattus norvegicus. As to the kind of experiment: (§1) Bioavailability in Sprague-Dawley rat at 2 mg/kg, iv and 10 mg/kg, po. In kind it is ADME, organism-based. The following applies: in vivo. A digest of the protocol:
(§2)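 Male rats fasted overnight, 2 or 3 per route. Dosing was 2 mg/kg i.v. as a jugular bolus in PEG400/ethanol/water (40/10/50) and 10 mg/kg p.o. by gavage in 0.5% methylcellulose. Jugular cannula blood was sampled up to 24 h (8-9 samples). Plasma was acetonitrile-precipitated with buspirone internal standard and quantified by LC-MS/MS, positive ESI MRM, calibration […], LLOQ 1-5 ng/mL.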

Data set [5] in a line: Half life in Sprague-Dawley rat at 2 mg/kg, iv. The following applies: in vivo. The class given is ADME, organism-based. Set-up: dose 2 mg/kg, route intravenous. A digest of the protocol:
as §2

Data set [6] can be described thus: Cmax in Sprague-Dawley rat after 10 mg/kg oral dose. The class given is ADME, organism-based. The arrangement: dose 10 mg/kg, route oral. To be noted: in vivo. A digest of the protocol:
as §2

Data set [7] can be described thus: Volume of distribution at steady state in Sprague-Dawley rat at 2 mg/kg, iv and 10 mg/kg, po. The class given is ADME, organism-based. The following applies: in vivo, read-out: Vdss. Summed up:
as §2

The target in data set [8] is T2, Cytochrome P450 3A4. In words: Inhibition of CYP3A4 assessed as inhibition rate.
A short description of data set [9]: Bioavailability in dog at 2 mg/kg, iv and 5 mg/kg, po. The class given is ADME, organism-based, Canis lupus familiaris. To be noted: in vivo.
A further data set concerns the target T3, Cytochrome P450 1A2 (Homo sapiens, UniProt P05177).
T3 sequence (P05177 whole entry): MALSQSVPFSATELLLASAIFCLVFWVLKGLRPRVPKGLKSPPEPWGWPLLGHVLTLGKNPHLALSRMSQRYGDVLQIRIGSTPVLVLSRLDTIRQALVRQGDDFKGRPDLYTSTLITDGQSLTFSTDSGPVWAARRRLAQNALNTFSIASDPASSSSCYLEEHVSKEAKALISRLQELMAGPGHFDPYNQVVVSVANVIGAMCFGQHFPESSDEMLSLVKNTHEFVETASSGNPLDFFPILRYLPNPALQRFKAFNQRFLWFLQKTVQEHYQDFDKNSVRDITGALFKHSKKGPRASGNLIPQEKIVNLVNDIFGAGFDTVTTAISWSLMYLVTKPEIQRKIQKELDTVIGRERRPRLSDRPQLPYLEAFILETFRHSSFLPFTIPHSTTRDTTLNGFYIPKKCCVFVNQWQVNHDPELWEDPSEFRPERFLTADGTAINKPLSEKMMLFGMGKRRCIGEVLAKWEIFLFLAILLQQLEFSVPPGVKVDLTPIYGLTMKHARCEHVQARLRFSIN
As to the kind of experiment: Inhibition of CYP1A2. In kind it is ADME.

The nature of data set [10]: as §1. The class given is ADME, organism-based. The following applies: Sprague-Dawley, in vivo. Summed up:
as §2

The nature of data set [11]: AUC in Sprague-Dawley rat at 10 mg/kg, po. In kind it is ADME, organism-based. Set-up: dose 10 mg/kg, route oral. The following applies: plasma. A digest of the protocol: as §2
Data set [12] in a line: Clearance in Sprague-Dawley rat at 2 mg/kg, iv and 10 mg/kg, po. In kind it is ADME, organism-based. To be noted: in vivo. Summed up: as §2
The next data set has as its target Cytochrome P450 2C19 (Homo sapiens, UniProt P33261). As to the kind of experiment: Inhibition of CYP2C19. The class given is ADME.
Data set [13] in a line: Volume of distribution in dog at 2 mg/kg, iv and 5 mg/kg, po. The class given is ADME, organism-based, Canis lupus familiaris. To be noted: in vivo.
A short description of data set [14]: Half life in dog at 2 mg/kg, iv. To be noted: in vivo. The class given is ADME, organism-based, Canis lupus familiaris. Set-up: dose 2 mg/kg, route intravenous.
Data set [15] concerns Mus musculus. As to the kind of experiment: Antiasthamatic activity against ovalbumin-induced airway lung inflammation in BALB/c mouse bronchoalveolar lavage model assessed as inhibition of increase om cysteinyl leukotrienes level at 10 mg/kg, po every 6 hrs administered 2 hrs prior to ovalbumin-challenge after 24 hrs. In kind it is functional. A digest of the protocol:
(§3)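 Female BALB/c mice (20-25 g) were sensitized i.p. with OVA 100 μg/alum on days 0 and 14, then given intranasal OVA 50 μg in saline on day 21 under isoflurane. Oral 0.5% methocel vehicle or drug 10 mg/kg started 2 h before challenge, then every 6 h (4 doses). BAL with 4 × 0.3 mL PBS at 24 h; CysLTs and IL-5 by EIA, EPO by peroxidase assay.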

The subject of data set [16] is Mus musculus. In words: Antiasthamatic activity against ovalbumin-induced airway lung inflammation in BALB/c mouse bronchoalveolar lavage model assessed as inhibition of increase in eosinophile peroxidase level at 10 mg/kg, po every 6 hrs administered 2 hrs prior to ovalbumin-challenge after 24 hrs. In kind it is functional. Summed up:
as §3

Data set [17] concerns Mus musculus. As to the kind of experiment: Antiasthamatic activity against ovalbumin-induced airway lung inflammation in BALB/c mouse bronchoalveolar lavage model assessed as inhibition of increase in IL5 level at 10 mg/kg, po every 6 hrs administered 2 hrs prior to ovalbumin-challenge after 24 hrs. In kind it is functional, organism-based. The arrangement: dose 10 mg/kg. A digest of the protocol: as §3

Data set [18] is described as follows: Plasma concentration in BALB/c mouse at 10 mg/kg, po after 6 hrs. In kind it is ADME, organism-based. The arrangement: dose 10 mg/kg, route oral. Summed up:
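Female BALB/c mice, separate cohort (n = 6). Single oral dose 10 mg/kg; plasma drug level measured 6 h post-dose.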

The target of the next data set is CYP3A4 (Homo sapiens, UniProt P08684). In words: Inhibition of CYP3A4 at 10 uM. In kind it is ADME.
Data set [19] is described as follows: Half life in Sprague-Dawley rat at 10 mg/kg, po. In kind it is ADME, organism-based. The arrangement: dose 10 mg/kg, route oral. To be noted: in vivo. A digest of the protocol: as §2
The test system of data set [20] is Rattus norvegicus. As to the kind of experiment: Volume of distribution at steady state in Sprague-Dawley rat at 10 mg/kg, po. The class given is ADME, organism-based. The following applies: in vivo. Set-up: dose 10 mg/kg, route oral. A digest of the protocol: as §2
Data set [21] is described as follows: Clearance in Sprague-Dawley rat 10 mg/kg, po. In kind it is ADME, organism-based. The arrangement: dose 10 mg/kg, route oral. The following applies: in vivo. Summed up:
as §2

T2 sequence (P08684 whole entry): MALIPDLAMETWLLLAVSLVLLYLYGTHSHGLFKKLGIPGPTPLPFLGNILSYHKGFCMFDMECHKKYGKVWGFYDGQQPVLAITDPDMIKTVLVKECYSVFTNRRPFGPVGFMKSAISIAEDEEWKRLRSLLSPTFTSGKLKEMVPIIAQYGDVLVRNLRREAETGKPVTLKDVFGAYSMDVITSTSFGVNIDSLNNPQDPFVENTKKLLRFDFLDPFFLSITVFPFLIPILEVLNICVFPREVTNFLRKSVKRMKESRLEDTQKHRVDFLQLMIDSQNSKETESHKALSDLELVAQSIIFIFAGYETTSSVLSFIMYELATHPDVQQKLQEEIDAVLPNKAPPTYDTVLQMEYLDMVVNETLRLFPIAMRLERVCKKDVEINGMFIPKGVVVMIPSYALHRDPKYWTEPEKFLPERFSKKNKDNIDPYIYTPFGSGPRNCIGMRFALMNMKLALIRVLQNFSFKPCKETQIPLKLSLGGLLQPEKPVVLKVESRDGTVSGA
Sequence of Cytochrome P450 2C9 (P11712 whole entry): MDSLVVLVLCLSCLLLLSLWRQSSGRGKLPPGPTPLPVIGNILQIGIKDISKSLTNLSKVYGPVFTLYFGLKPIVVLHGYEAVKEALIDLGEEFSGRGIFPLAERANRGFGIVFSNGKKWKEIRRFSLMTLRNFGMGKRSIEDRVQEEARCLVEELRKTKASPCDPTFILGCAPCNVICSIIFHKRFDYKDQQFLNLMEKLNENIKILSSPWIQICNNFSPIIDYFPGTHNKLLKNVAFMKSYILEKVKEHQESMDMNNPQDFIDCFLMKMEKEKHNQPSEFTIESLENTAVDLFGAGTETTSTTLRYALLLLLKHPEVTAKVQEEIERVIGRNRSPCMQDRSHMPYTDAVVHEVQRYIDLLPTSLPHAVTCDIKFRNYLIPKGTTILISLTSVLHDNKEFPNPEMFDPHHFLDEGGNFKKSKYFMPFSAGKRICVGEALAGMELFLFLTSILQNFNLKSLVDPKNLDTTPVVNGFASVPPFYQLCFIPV
Sequence of Cytochrome P450 2D6 (P10635 whole entry): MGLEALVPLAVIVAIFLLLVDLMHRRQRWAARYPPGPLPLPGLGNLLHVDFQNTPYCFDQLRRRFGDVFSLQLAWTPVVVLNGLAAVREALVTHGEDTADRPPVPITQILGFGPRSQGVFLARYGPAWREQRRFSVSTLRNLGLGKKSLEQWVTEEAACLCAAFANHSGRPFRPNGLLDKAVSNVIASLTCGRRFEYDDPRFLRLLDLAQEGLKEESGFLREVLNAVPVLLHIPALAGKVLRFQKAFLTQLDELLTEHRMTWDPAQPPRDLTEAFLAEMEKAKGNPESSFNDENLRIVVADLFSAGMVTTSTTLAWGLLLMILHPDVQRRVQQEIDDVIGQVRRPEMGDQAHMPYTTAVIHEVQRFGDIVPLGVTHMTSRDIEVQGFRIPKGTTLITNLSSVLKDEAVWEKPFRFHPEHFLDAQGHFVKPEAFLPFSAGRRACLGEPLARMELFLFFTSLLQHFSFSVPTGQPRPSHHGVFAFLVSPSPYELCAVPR
Sequence of P2Y purinoceptor 12 (Q9H244 whole entry): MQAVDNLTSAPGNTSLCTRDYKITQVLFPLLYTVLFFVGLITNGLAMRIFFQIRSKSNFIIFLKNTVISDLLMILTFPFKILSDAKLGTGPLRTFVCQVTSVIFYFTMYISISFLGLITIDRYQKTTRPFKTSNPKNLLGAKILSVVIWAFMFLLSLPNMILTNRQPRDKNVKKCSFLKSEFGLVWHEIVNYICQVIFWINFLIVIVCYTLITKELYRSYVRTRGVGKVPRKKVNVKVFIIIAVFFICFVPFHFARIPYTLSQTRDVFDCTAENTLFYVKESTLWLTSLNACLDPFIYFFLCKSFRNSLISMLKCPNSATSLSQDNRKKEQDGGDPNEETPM
Sequence of CYP3A4 (P08684 whole entry): as the sequence (P08684 whole entry) above
Sequence of Cytochrome P450 2C19 (P33261 whole entry): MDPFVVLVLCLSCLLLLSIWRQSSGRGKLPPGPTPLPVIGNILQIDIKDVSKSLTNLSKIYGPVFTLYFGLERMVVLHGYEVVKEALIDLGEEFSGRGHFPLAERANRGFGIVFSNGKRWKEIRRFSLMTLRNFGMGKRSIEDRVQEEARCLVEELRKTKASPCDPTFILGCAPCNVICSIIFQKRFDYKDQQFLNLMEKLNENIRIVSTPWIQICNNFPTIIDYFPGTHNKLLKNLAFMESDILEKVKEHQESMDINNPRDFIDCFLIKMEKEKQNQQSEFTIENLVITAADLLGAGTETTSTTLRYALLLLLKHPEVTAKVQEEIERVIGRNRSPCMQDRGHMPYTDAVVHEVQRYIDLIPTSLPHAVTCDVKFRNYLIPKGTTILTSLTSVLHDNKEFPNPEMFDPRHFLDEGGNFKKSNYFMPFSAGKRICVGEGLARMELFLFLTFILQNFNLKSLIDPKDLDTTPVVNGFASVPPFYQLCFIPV

The term EC50 denotes the concentration at which the effect is half-maximal. A low value points to greater potency. On to `CCCCC/C=C\C\C=C/C=C/C=C/[C@@H](SC[C@H](N)C(=O)O)[C@@H](O)CCCC(=O)O` [LEUKOTRIEN E4], for which the midpoint of the response on P2Y purinoceptor 12, the EC50, lay at 1.3 nM. In other words, the single-digit nanomolar range.

What is called IC50 is the concentration needed to halve the response being measured. Usually half-life stands for the time in which the quantity being followed falls by half. What is called Cmax is the peak of the concentration-time curve. In the case of `COc1ccc(-c2ccc(Cn3c(CC(C)(C)C(=O)O)c(SC(C)(C)C)c4cc(OCc5ccccn5)ccc43)cc2)nn1`, the half-inhibitory concentration (IC50) in data set [1] was 4 nM; in data set [2], 3.6 nM; with Blood it was 1580 nM; against Cytochrome P450 3A4 [3] it was 15100 nM; against Cytochrome P450 2C9, 26900 nM; against Cytochrome P450 2D6 it was over 30000 nM. The same compound yielded a F in the data set on Rattus norvegicus [4] of 42%. In data set [5], this compound showed a half-life of 2.1 h. In [6], this compound registered a Cmax of 7900 ng/mL. The Vd in data set [7] was 0.47 L/kg.

By bioavailability is commonly meant dose-corrected exposure relative to a reference, in per cent. A higher bioavailability goes with much systemic uptake. As usually defined, the AUC is concentration integrated over time. A low value points to low exposure. For orientation: inhibition in vivo means the drop in the measured response relative to a control, in per cent. With `COc1ccc(-c2ccc(Cn3c(CC(C)(C)C(=O)O)c(SC(C)(C)C)c4cc(OCc5ccccn5)ccc43)cc2)cn1`, the TDI at Cytochrome P450 3A4 [8] was 0.015 min⁻¹. Moreover, the bioavailability is 64% in data set [9] and 100% in [10]. For the same compound, the concentration for half-maximal inhibition (IC50) is 4.2 nM in data set [1]; 0.5 nM in data set [2]; 349 nM in the data set with Blood; over 50000 nM at Cytochrome P450 3A4 [3]; over 50000 nM against Cytochrome P450 2C9; over 30000 nM against Cytochrome P450 2D6. Besides, the IC50 against Cytochrome P450 1A2 and against Cytochrome P450 2C19 was over 50000 nM in each case. In addition, the values for the half-life in data set [5] and in data set [14] were 2.2 h and 5.2 h, respectively. This compound registered a Cmax in data set [6] of 9000 ng/mL. The compound also had an AUC in [11] of 26000 ng·h/mL. The compound further showed a clearance in data set [12] of 5.4 mL/min/kg. The Vd in [7] is 0.3 L/kg; in data set [13], 0.41 L/kg. The inhibition in vivo at 10 mg/kg in the data set on Mus musculus [15] and with Mus musculus [16] was 60% throughout. Also, the result in the data set on Mus musculus [17] was Active. Further, the concentration at 6 h in [18] was determined as 406 nM.

As usually defined, the inhibition is how much of the control response was suppressed. A high value points to a response far below the control. What is called CL/F is the apparent clearance, not corrected for the fraction that reaches the circulation. In the case of `COc1ccc(-c2ccc(Cn3c(CC(C)(C)C(=O)O)c(SC(C)(C)C)c4cc(OCc5ccccn5)ccc43)cc2)nc1`, the IC50 in [1] is 6.8 nM; in data set [2], 4.1 nM; with Blood, 277 nM; against Cytochrome P450 2C9, over 10000 nM; against Cytochrome P450 2D6, over 10000 nM. Also, 10 µM produced 61% inhibition against CYP3A4. For the same compound, in data set [10], the bioavailability is 100%. In data set [6], the maximum concentration (Cmax) stood at 21800 ng/mL. In addition, the AUC in data set [11] is 61600 ng·h/mL. The compound further showed a half-life in data set [19] of 1.9 h. The compound further had a Vdss in the data set on Rattus norvegicus [20] of 0.51 L/kg. For the same compound, the CL/F in [21] turned out to be 2.8 mL/min/kg.
